Data on 14 compounds can be found in PubChem BioAssay.

For orientation: viability means a read-out of living cells in per cent, often relative to untreated cells. By inhibition is commonly meant the drop in the measured response relative to a control, in per cent.

Active and inactive are the calls of the source. Unless noted, no stated cut-off is given here; in the data, active means inhibition above about 30%; inactive means the rest.

Assay [1] is described as follows: Her2 expression decrease, cell viability multiplex – SKBR3 breast tumor cells, AlphaScreen, ATP viability, primary screen (AID 461;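 active means Her2 level under about 52% in both replicate screens, with viability over 70% of control, limit read from the data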;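 on Her2 level: lower value means less Her2 protein in the cells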;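 on viability: percent of carrier control wells set as 100% viability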). To be noted: SKBR3 Her2 protein level, 18-24 h, measured here: SKBR3 viability, ATP luminescence, at 10 µM. In general terms: In Alpha technology, singlet oxygen from a donor bead excites a nearby acceptor bead.
In assay [2] the target is Receptor tyrosine-protein kinase erbB-2 (Homo sapiens) (UniProt P04626). The assay is described as above. To be noted: 18-24 h, at 10 µM, stronger effect = lower value.
Assay [3] in a line: reduced viability of SK-BR-3 breast cancer cells – cell-based, 24 h, human, pilot screen (AID 572;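 active means viability at or below 10% of carrier control in both of two separate runs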;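 further: compound exposure lasted between 18 and 24 h rather than exactly 24 h; 100% = carrier-treated control wells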). To be noted: SK-BR-3 viability, CellTiter-Glo luminescence, at 10 µM, stronger effect = lower value. On the technique in general: In ATP-based viability assays light output follows the ATP content of the culture.
Assay [4] is described as follows: HUVEC growth inhibition – cell-based, human, primary screen (AID 575;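 active means viability at or below 30% in both replicate assays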;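 further: 100% = median of untreated cell wells with 0.1% DMSO on each plate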). To be noted: HUVEC proliferation, CellTiter-Glo luminescence, 72 h; at 10 µM; stronger effect = lower value. The method in brief: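 Test system: primary human umbilical vein endothelial cells; medium: endothelial basal medium with 2% FBS plus growth supplements; dosing: 10 µM compound only; times: 72 h treatment at 37 °C; signal: CTG luminescence; read-out: % viability relative to median vehicle-well signal on each plate; control set: vehicle and MePR control wells; plate: 384-well, collagen-coated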

Assay [5] can be described thus: H69AR cell proliferation blockers – human, duplicate replicates, primary screen (AID 580;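 active means viability at or under a set limit in both replicates, limit being median viability minus 3 SD, cut at about 48% in these data, passing the limit was not always enough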;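 further: 100% = mean luminescence of untreated wells and 0% = no signal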). To be noted: H69AR lung tumor cells viability, ATP luminescence, 72 h; at 10 µM; stronger effect = lower value.
Assay [6] is described as follows: MRP1 drug-resistance reversers in H69AR cells – cell-based, doxorubicin co-treatment, pilot screen (AID 601;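 active means viability loss from added drug above about 55%, and viability with drug at most 40%, in both replicates, limit read from the data, passing the limit was not always enough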). To be noted: CellTiter-Glo, 72 h, at 10 µM; for differential viability (reversal): stronger effect = higher value.
Assay [7] can be described thus: yeast transport mutant growth inhibition pilot in 384-well plates, post-Golgi transport modulator project (AID 636; in the data active means inhibition above about 31%). To be noted: absorbance 615 nm, about 18 h, stronger effect = higher value.
Assay [8] can be described thus: growth suppression of yeast trafficking mutant, preliminary HTS, modulators of trafficking downstream of Golgi apparatus project, 1536-format plate, OD 615 nm (AID 637). To be noted: yeast transport mutant growth, absorbance 615 nm, 18 h; stronger effect = higher value.
The mark [9] stands for this setting: H69AR cells + 2 uM doxorubicin, measured here: viability with 2 uM doxorubicin, stronger effect = lower value.
Setting [10] is: H69AR cells, compound alone cytotoxicity.

Receptor tyrosine-protein kinase erbB-2 (Homo sapiens), sequence (P04626 whole entry, looked up): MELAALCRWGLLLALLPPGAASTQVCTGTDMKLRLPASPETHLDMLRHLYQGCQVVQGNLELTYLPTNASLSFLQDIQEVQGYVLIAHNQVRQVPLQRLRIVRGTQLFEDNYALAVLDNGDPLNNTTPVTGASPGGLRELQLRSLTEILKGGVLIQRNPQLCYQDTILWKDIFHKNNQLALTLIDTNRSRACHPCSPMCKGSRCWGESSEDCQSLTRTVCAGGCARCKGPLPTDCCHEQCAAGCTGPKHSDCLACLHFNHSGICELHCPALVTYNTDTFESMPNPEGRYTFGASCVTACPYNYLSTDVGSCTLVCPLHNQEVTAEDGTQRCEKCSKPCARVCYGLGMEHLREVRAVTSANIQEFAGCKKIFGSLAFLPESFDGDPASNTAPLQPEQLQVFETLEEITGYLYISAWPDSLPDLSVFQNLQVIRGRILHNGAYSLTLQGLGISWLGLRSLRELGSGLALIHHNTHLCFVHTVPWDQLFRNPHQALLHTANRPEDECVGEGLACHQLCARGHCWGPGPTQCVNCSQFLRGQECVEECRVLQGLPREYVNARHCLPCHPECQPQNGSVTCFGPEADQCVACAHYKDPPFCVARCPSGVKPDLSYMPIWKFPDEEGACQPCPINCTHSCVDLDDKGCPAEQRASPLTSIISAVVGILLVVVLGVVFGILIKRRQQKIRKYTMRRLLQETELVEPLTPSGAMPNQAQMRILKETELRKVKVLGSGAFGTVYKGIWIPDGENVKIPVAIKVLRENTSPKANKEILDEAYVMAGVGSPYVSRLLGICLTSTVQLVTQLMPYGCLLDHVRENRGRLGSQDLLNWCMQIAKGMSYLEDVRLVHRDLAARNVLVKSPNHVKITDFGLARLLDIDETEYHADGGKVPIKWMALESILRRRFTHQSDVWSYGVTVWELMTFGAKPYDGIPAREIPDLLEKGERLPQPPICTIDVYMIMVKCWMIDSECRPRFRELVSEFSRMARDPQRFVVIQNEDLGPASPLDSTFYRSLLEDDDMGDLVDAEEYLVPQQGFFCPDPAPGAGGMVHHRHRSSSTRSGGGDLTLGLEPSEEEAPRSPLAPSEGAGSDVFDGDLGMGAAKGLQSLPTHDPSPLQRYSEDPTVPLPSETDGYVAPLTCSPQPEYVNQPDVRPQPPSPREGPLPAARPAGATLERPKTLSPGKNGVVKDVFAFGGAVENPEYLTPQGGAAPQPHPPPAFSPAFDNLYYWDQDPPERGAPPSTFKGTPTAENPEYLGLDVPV

Take `CCCCC(=O)NCCc1ccc(S(N)(=O)=O)cc1`: the viability was 104% in assay [1]; 104% (inactive) in assay [3]; 95.4% (inactive) in assay [4]; 97.1% (inactive) in assay [5]; 87.7% in assay [6] (setting [9]); 97.1% in assay [6] (setting [10]). Also, the Her2 level in assay [2] is 104% (inactive). Moreover, the differential viability (reversal) in assay [6] (H69AR cells + 2 uM doxorubicin) is 9.4% (inactive). Besides, the inhibition in assay [7] is -2.16% (inactive); in assay [8], 2.62% (inactive).
`CCOC(=O)c1cc(-c2ccco2)nc2c1c(C)nn2CCC#N`: the viability in assay [1] is 96%; in assay [3], 96% (inactive); in assay [4] it was 98% (inactive); in assay [5], 68.3% (inactive); in assay [6] (setting [9]), 84.5%; in assay [6] (setting [10]), 68.3%. Moreover, in assay [2], the Her2 level was 101% (inactive). In assay [6] (H69AR cells + 2 uM doxorubicin), the differential viability (reversal) was -16.2% (inactive). Besides, the inhibition was 4.05% (inactive) in assay [7] and 3.97% (inactive) in assay [8].
As for `O=S(=O)(Nc1ncccn1)c1ccc(Nc2ncnc3ccccc23)cc1`, the viability in assay [1] is 97.5%; in assay [3], 97.5% (inactive); in assay [4] it was 81.2% (inactive); in assay [5], 95.7% (inactive); in assay [6] (setting [9]) it was 94.5%; in assay [6] (setting [10]) it was 95.7%. For the same compound, in assay [2], the Her2 level was 93% (inactive). Moreover, the differential viability (reversal) in assay [6] (H69AR cells + 2 uM doxorubicin) was 1.15% (inactive). Further, the results for the inhibition in assay [7] and in assay [8] were -7.57% (inactive) and 3.11% (inactive), respectively.
With `O=S(=O)(NCc1cn2ccsc2n1)c1ccc2c(c1)OCCO2`, the viability in assay [1] is 117%; in assay [3] it was 117% (inactive); in assay [4], 96.4% (inactive); in assay [5], 105% (inactive); in assay [6] (setting [9]) it was 95.5%; in assay [6] (setting [10]), 105%. Besides, in assay [2], the Her2 level is 102% (inactive). Besides, the differential viability (reversal) in assay [6] (H69AR cells + 2 uM doxorubicin) is 9.79% (inactive). The inhibition in assay [7] is -7.07% (inactive); in assay [8], -2.26% (inactive).
Turning to `OC(CN1CCN(c2ccccn2)CC1)Cn1c2ccccc2c2ccccc21` (stereo not given), the viability was 100% in assay [1]; 100% (inactive) in assay [3]; 67.2% (inactive) in assay [4]; 82.1% (inactive) in assay [5]; 92.4% in assay [6] (setting [9]); 82.1% in assay [6] (setting [10]). For the same compound, the Her2 level in assay [2] was 114% (inactive). For the same compound, in assay [6] (H69AR cells + 2 uM doxorubicin), the differential viability (reversal) was -10.4% (inactive). The inhibition in assay [7] was -0.65% (inactive); in assay [8] it was 6.5% (inactive).
For `O=C(NCCN1CCOCC1)c1csc2c1CCCC2`, the viability in assay [1] was 97.5%; in assay [3], 97.5% (inactive); in assay [4] it was 95% (inactive); in assay [5] it was 102% (inactive); in assay [6] (setting [9]), 86%; in assay [6] (setting [10]), 102%. For the same compound, the Her2 level in assay [2] was 83% (inactive). Besides, in assay [6] (H69AR cells + 2 uM doxorubicin), the differential viability (reversal) is 16.4% (inactive). Also, the inhibition in assay [7] is -7.3% (inactive); in assay [8], -1.83% (inactive).
For the compound `Cc1c(C(=O)N2CCOCC2)oc2ccc(S(=O)(=O)N3CCCC3)cc12`, the viability was 95% in assay [1]; 95% (inactive) in assay [3]; 94.3% (inactive) in assay [4]; 87.8% (inactive) in assay [5]; 94% in assay [6] (setting [9]); 87.8% in assay [6] (setting [10]). In addition, in assay [2], the Her2 level was 109% (inactive). In addition, the differential viability (reversal) in assay [6] (H69AR cells + 2 uM doxorubicin) is -6.14% (inactive). In addition, the inhibition in assay [7] is -6.35% (inactive); in assay [8], -4.59% (inactive).
Regarding `CCn1c(SCC(=O)N2CCCc3ccccc32)nnc1-c1cccs1`, the viability in assay [1] was 85.5%; in assay [3] it was 85.5% (inactive); in assay [4], 83.3% (inactive); in assay [5] it was 87.5% (inactive); in assay [6] (setting [9]), 82.2%; in assay [6] (setting [10]) it was 87.5%. In addition, in assay [2], the Her2 level is 72.5% (inactive). In assay [6] (H69AR cells + 2 uM doxorubicin), the differential viability (reversal) was 5.33% (inactive). Also, the inhibition is -5.87% (inactive) in assay [7] and 0.16% (inactive) in assay [8].
In the case of `Cc1occc1C(=O)Nc1ccccc1NC(=O)c1ccoc1C`, the viability is 96.5% in assay [1]; 96.5% (inactive) in assay [3]; 90.9% (inactive) in assay [4]; 100% (inactive) in assay [5]; 92% in assay [6] (setting [9]); 100% in assay [6] (setting [10]). Further, the Her2 level in assay [2] was 101% (inactive). Also, in assay [6] (H69AR cells + 2 uM doxorubicin), the differential viability (reversal) was 8.43% (inactive). Besides, the inhibition in assay [7] was -4.67% (inactive); in assay [8], 0.48% (inactive).
With `Cc1cc(NC(=O)CN2CCC(O)(c3cccc(F)c3)CC2)no1`, the viability in assay [1] was 97%; in assay [3], 97% (inactive); in assay [4] it was 110% (inactive); in assay [5], 109% (inactive); in assay [6] (setting [9]), 86.6%; in assay [6] (setting [10]), 109%. For the same compound, the Her2 level in assay [2] is 107% (inactive). For the same compound, in assay [6] (H69AR cells + 2 uM doxorubicin), the differential viability (reversal) is 22.5% (inactive). The inhibition in assay [7] is -0.27% (inactive); in assay [8] it was -6.83% (inactive).
Turning to `CC(C)Cc1nc(S(=O)(=O)c2ccc(Cl)cc2)c(N2CCOCC2)o1`, the viability was 128% in assay [1]; 128% (inactive) in assay [3]; 87.8% (inactive) in assay [4]; 90.7% (inactive) in assay [5]; 90.1% in assay [6] (setting [9]); 90.7% in assay [6] (setting [10]). Besides, the Her2 level in assay [2] was 94.5% (inactive). In addition, in assay [6] (H69AR cells + 2 uM doxorubicin), the differential viability (reversal) is 0.63% (inactive). Besides, the figures for the inhibition in assay [7] and in assay [8] were -5.06% (inactive) and 1.75% (inactive), respectively.
On to `Cc1ccc(C(c2sc3nc(C)nn3c2O)N2CC(C)OC(C)C2)cc1` (stereo not given), for which the viability in assay [1] is 97%; in assay [3], 97% (inactive); in assay [4] it was 104% (inactive); in assay [5], 101% (inactive); in assay [6] (setting [9]), 90.2%; in assay [6] (setting [10]) it was 101%. Moreover, the Her2 level in assay [2] is 93% (inactive). In assay [6] (H69AR cells + 2 uM doxorubicin), the differential viability (reversal) is 11.1% (inactive). The inhibition in assay [7] is -1.17% (inactive); in assay [8] it was 0.49% (inactive).
On to `CCC(=O)N(Cc1cc2c(C)ccc(C)c2[nH]c1=O)C1CCCCC1`, for which the viability in assay [1] was 86%; in assay [3], 86% (inactive); in assay [4] it was 79.2% (inactive); in assay [5], 85.9% (inactive); in assay [6] (setting [9]), 86.6%; in assay [6] (setting [10]) it was 85.9%. Further, the Her2 level in assay [2] is 71.5% (inactive). The differential viability (reversal) in assay [6] (H69AR cells + 2 uM doxorubicin) is -0.72% (inactive). The inhibition is -6.71% (inactive) in assay [7] and 0.32% (inactive) in assay [8].
For `CCOC(=O)C(NC(=O)C1CCCN1C(=O)OCc1ccccc1)C(=O)OCC` (stereo not given), the viability was 104% in assay [1]; 104% (inactive) in assay [3]; 98.2% (inactive) in assay [4]; 99.8% (inactive) in assay [5]; 96.3% in assay [6] (setting [9]); 99.8% in assay [6] (setting [10]). The Her2 level in assay [2] was 94.5% (inactive). For the same compound, the differential viability (reversal) in assay [6] (H69AR cells + 2 uM doxorubicin) is 3.49% (inactive). Further, the inhibition in assay [7] was -1.58% (inactive); in assay [8], -1.77% (inactive).
